Laboratory results as given in ChEMBL document CHEMBL1124838, “5-Hydroxytryptamine (5-HT3) receptor antagonists. 2. 1-Indolinecarboxamides” (J Med Chem, 1990).

Biological target: Serotonin 3 (5-HT3) receptor (Rattus norvegicus) (UniProt P35563+Q9JJ16)
Test: Antagonist potency to 5-hydroxytryptamine 3 receptor was assayed by antagonism of the 5-HT-evoked reflex bradycardia [Bezold-Jarisch(BJ) reflex] in rats
Type: functional
Outline: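 Male rats (260–290 g) anesthetized with urethane (1.25 g/kg ip); blood pressure and heart rate recorded. 5-HT given repeatedly at a submaximal 6 μg/kg iv, and heart-rate changes quantified. Test drug given iv before 5-HT. ID50 is the dose that cuts the 5-HT-evoked response to 50% of control.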

Compound	ID50 [µg/kg]
CCC1CN(C(=O)NC2CC3CCC(C2)N3C)c2ccccc21 (centres undefined)	1.5
CN1C2CCC1CC(OC(=O)N1CCc3ccccc31)C2 (centres undefined)	4.3
CN1C2CCC1CC(NC(=O)N1CCc3cc(Cl)ccc31)C2 (centres undefined)	> 10
CN1C2CCC1CC(NC(=O)n1cc(-c3ccccc3)c3ccccc31)C2 (centres undefined)	5.1
CN1C2CCC1CC(NC(=O)N1CCCc3ccccc31)C2 (centres undefined)	> 100
CN1C2CCC1CC(NC(=O)n1ccc3ccccc31)C2 (centres undefined)	7.1
CCN1C2CCC1CC(NC(=O)N1CCc3ccccc31)C2 (centres undefined)	> 10
CN1C2CCC1CC(NC(=O)N1CC3(CCCC3)c3ccccc31)C2 (centres undefined)	1.2
CN1C2CCCC1CC(NC(=O)c1nn(C)c3ccccc13)C2 (centres undefined)	0.7
CN1C2CCC1CC(NC(=O)C1=CC(C)(C)c3ccccc31)C2 (centres undefined)	1
CN1C2CCCC1CC(NC(=O)N1CCc3ccccc31)C2 (centres undefined)	12.5
CC1Cc2ccccc2N1C(=O)NC1CC2CCC(C1)N2C (centres undefined)	0.8
CN1C2CCC1CC(NC(=O)N1CCc3cc([N+](=O)[O-])ccc31)C2 (centres undefined)	> 10
COc1ccc2c(c1)CCN2C(=O)NC1CC2CCC(C1)N2C (centres undefined)	> 10
CC1CN(C(=O)NC2CC3CCC(C2)N3C)c2ccccc21 (centres undefined)	3

Next, values leading:

ID50 [µg/kg]	Compound
1.8	CN1C2CCC1CC(NC(=O)N1CC(c3ccccc3)c3ccccc31)C2 (centres undefined)
1.6	Cc1cn(C(=O)NC2CC3CCC(C2)N3C)c2ccccc12 (centres undefined)
1.4	CN1C2CCC1CC(NC(=O)N1CCc3ccccc31)C2 (centres undefined)
3.6	CN1C2CCC1CC(NC(=O)N1CC3(CCCCC3)c3ccccc31)C2 (centres undefined)
2	CCc1cn(C(=O)NC2CC3CCC(C2)N3C)c2ccccc12 (centres undefined)
0.5	CC1c2ccccc2N(C(=O)NC2CC3CCC(C2)N3C)C1C (centres undefined)
> 10	CN1C2CCC1CC(NC(=O)N1CCc3cc(F)ccc31)C2 (centres undefined)
1.4	CC1N(C(=O)NC2CC3CCC(C2)N3C)c2ccccc2C1(C)C (centres undefined)
3.5	CN1C2CCC1CC(NC(=O)N1CC3(CC3)c3ccccc31)C2 (centres undefined)
